Source: PubChem
Hits are enriched below; roughly 3.1% of the tested compounds scored in any of these assays.
UHRF1 binding: human UHRF1 methylated DNA binding inhibitors; AID 687016; Q96T88; actives 0.75% (n = 370,000); inhibition, % at 4.4 µM; UHRF1 binding to methylated oligo, TR-FRET; in the data active means inhibition above about 21%;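 further: UHRF1 SRA domain binding a hemimethylated CpG hairpin DNA probe; 0% = median of test compound wells and 100% = reference inhibitor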
Target sequence (Q96T88 whole entry, looked up, the tested form may be a part): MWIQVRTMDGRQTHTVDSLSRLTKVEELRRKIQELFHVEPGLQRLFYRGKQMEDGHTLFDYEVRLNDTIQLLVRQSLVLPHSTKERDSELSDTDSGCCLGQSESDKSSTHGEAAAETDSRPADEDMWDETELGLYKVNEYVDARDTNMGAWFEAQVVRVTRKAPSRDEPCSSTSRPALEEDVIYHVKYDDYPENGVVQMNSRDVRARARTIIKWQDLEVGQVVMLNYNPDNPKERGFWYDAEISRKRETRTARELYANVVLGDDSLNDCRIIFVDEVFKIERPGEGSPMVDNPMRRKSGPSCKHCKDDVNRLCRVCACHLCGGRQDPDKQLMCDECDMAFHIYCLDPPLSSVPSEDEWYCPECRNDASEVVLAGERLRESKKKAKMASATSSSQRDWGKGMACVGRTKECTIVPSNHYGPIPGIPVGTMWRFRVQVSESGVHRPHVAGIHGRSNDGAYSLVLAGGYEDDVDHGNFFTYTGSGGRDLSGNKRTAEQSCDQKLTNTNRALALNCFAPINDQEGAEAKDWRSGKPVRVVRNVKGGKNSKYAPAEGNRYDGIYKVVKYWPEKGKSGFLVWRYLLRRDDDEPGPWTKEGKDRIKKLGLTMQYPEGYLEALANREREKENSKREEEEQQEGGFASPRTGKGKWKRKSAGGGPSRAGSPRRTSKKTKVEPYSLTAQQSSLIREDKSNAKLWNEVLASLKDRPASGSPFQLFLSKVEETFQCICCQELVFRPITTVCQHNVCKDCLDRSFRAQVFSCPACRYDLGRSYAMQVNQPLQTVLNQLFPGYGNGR
ABHD5-PLIN5 inh: blocks binding of human ABHD5 to perilipin-5 | Q00G26+Q8WTS1 | Split G. princeps luciferase complementation, luminescence, 4 h | inhibition, % at 4 µM | actives 0.78% (n = 360,000) | AID 602281;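 active means inhibition above the mean inhibition across every tested compound plus 3 SD, cut at about 22% in these data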;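 further: 0% = DMSO only wells and the 100% control is not disclosed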
LEDGF integ inh: blocks HIV-1 LEDGF/p75-dependent DNA integration. TR-FRET IN-LEDGF/p75 DNA integration, Eu/Cy5. inhibition, % at 3.7 µM. actives 0.64% (n = 370,000). AID 743269;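 active means inhibition above the screen-wide mean plus 3 SD, cut at about 13% in these data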;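 further: signal is the Cy5 over europium emission ratio at 671 and 618 nm; 0% = plate median of compound wells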
MBD2 DNA inh: blocks human MBD2 binding to methylated DNA. actives 0.31% (n = 370,000). Q9UBB5. inhibition, % at 4.4 µM. TR-FRET, MBD2 binding to methylated oligonucleotide. AID 686964; in the data active means inhibition above about 13%
RBBP9 inh: blocks human serine hydrolase RBBP9; O75884; recombinant RBBP9, FP-Rh probe fluorescence polarization; inhibition, % at 7.94 µM; actives 0.2% (n = 220,000);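 active means inhibition above the campaign mean of all tested compounds plus 3 SD, cut at about 14% in these data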;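 further: plate controls were DMSO wells with RBBP9 for no effect and wells lacking RBBP9 protein for full effect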
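system = RBBP9 protein | input = RBBP9 at 2.5 µM in dispensed solution, before mixing | measured by = fluorescence polarization (mP), excitation 525 nm, emission 598 nm | incubation = enzyme-compound preincubation 30 min, then probe labeling 45 min, 25 °C | buffer or medium = Tris-NaCl-Pluronic buffer, pH 8.0 | compound = single dose 7.94 µM | also added = FP-Rh probe, 375 nM dispensing solution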
PRMT1 FP inh: inhibitors of human PRMT1; recombinant PRMT1, activity-based probe fluorescence polarization; inhibition, % at 2.79 µM; actives 1.3% (n = 370,000); AID 652257;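 active means inhibition above about 21% made by adding two undisclosed values, limit read from the data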
PRMT1 confirm: PRMT1 (human) inhibition, FP confirmation | shares compounds with PRMT1 FP inh | recombinant His-PRMT1, activity-based probe fluorescence polarization | inhibition, % at 2.79 µM | actives 42% (n = 3,300);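 active means mean inhibition across replicates above the hit cutoff derived for the earlier primary screen, cut at about 22% in these data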
The depositor's hits bear a star; · = not tested or not shown.

SMILES | UHRF1 binding | ABHD5-PLIN5 inh | LEDGF integ inh | MBD2 DNA inh | RBBP9 inh | PRMT1 FP inh | PRMT1 confirm
S=P(c1ccc(N2CCOCC2)cc1N1CCOCC1)(N1CCOCC1)N1CCOCC1 | 3 | 0 | 7 | -4 | · | 8 | ·
CCCCc1c(O)nc(SCC(=O)Nc2cccc3ccccc23)n(-c2ccccc2OC)c1=O | 5 | -3 | -1 | 8 | · | 42* | 23*
COC(=O)C1=C(C)N(Cc2ccccc2C(F)(F)F)C(=NCc2ccc(OC)cc2)NC1c1ccc(C(F)(F)F)cc1 (stereo not drawn) | 1 | · | 1 | -1 | · | -5 | ·
c1ccc(-c2c[nH]c3cccc(-c4cc5ccccc5o4)c23)cc1 | -1 | · | 4 | -2 | · | -5 | ·
Cc1nn(C)c(C)c1NC(=O)CCSc1nc(-c2ccco2)cc(C(F)(F)F)n1 | -4 | -2 | 1 | -1 | -2 | 6 | ·
CC(=O)OCC1=C(C(=O)O)N2C(=O)C(NC(=O)c3ccc(COc4cccc(Cl)c4Cl)o3)C2SC1 (stereo not drawn) | -2 | 17 | 1 | -2 | -15 | 37* | 13
NNS(=O)(=O)c1ccc(N2CCCC2=O)c([N+](=O)[O-])c1 | -1 | 3 | 0 | 7 | -3 | 82* | 55*
Cc1ccc(N2C(=O)[C@@H]3[C@H](C2=O)[C@H]2C=CC=NN2[C@@H]3C(=O)Nc2ccccc2)cc1 | 0 | 6 | -1 | -3 | 5 | 2 | ·
O=C(O)Cc1ccc(-c2ccccc2-c2ccccc2)cc1 | 3 | 0 | 4 | -2 | -5 | -4 | ·
O=C(O)/C=C/C(=O)Nc1cccc2c1-c1ccccc1C2=O | -11 | -3 | 1 | -11 | · | 67* | 17
N#Cc1c2c(c(=S)n(-c3ccccc3)c1N)CCCC2 | -4 | -6 | 1 | -3 | 4 | 26* | 8
C#CCOCCOCCOCCNc1nc(N2CCN(C(=O)[C@H](Cc3cc4ccccc4[nH]3)n3cc([C@@H](N)C(C)CC)nn3)CC2)nc(N2CCN(C(=O)[C@H](Cc3cc4ccccc4[nH]3)n3cc([C@@H](N)Cc4ccc(O)cc4)nn3)CC2)n1 (stereo partly drawn) | · | · | · | · | -11 | · | ·
CC(/C=N/n1c(-c2ccc(C)cc2)n[nH]c1=S)=C\c1ccco1 | -2 | 3 | 5 | -5 | -1 | 18 | ·
O=C(CSc1nc2ccccc2s1)Nc1cc(C(=O)O)cc(C(=O)O)c1 | 1 | 1 | -2 | -2 | -5 | 42* | 58*
CN1OC[C@@H]2CN(C(=O)c3ccc([N+](=O)[O-])cc3)[C@H](c3ccccc3Br)C[C@@H]21 | 5 | · | 5 | 1 | · | 1 | ·
COc1ccc(NC(=O)CC2Sc3ncnn3C2=O)cc1 (stereo not drawn) | 2 | 10 | -1 | 3 | 5 | 86* | 25*
CCCCCCC(=O)N(O)C1CC(=O)N(c2ccc(C)cc2)C1=O (stereo not drawn) | 1 | 8 | 3 | -5 | -10 | 87* | 91*
COc1cccc(C2CC(c3ccc(Cl)cc3Cl)Nc3nc(N)nn32)c1 (stereo not drawn) | 14 | 21 | 4 | 0 | -5 | 0 | ·
Cc1ccc(-c2ccc(/C=C/C(=O)c3ccccc3)o2)cc1 | 1 | 13 | -6 | -1 | -4 | 32* | 39*
Cc1ccc2c(c1)Sc1c(ccc3ccccc13)N2 | 0 | -4 | 5 | -1 | -1 | 26* | 3
COc1ccc(C2C(C(=O)Nc3ccc(F)cc3F)CCC(=O)N2c2ccc(OC)cc2)cc1 (stereo not drawn) | 0 | · | 2 | 1 | · | -1 | ·
Cc1nc(Cl)c2c(n1)NC1=C(O2)C(=O)CCC1 | -7 | -1 | 1 | -2 | 1 | 36* | 48*
COC(=O)[C@]12C[C@H](CC(=O)NCCc3ccccc3OC)C(=O)N(CCC3=CCCCC3)C1=C[C@H](C(C)C)O[C@@H]2C1CC1 | 0 | · | 0 | 2 | · | -3 | ·
C=CC(=O)NC1CCCCN(C)C1=O (stereo not drawn) | 4 | · | -5 | 4 | · | 1 | ·
O=C(CN1C(=O)C2(OCCCO2)c2ccccc21)NCc1ccccc1Cl | 1 | · | 0 | 5 | · | -1 | ·
SMILES | UHRF1 binding | ABHD5-PLIN5 inh | LEDGF integ inh | MBD2 DNA inh | RBBP9 inh | PRMT1 FP inh | PRMT1 confirm
N=C1/C(=C/c2coc3ccccc3c2=O)C(=O)N=C2SC(c3ccco3)=NN12 | · | 13 | · | · | 5 | · | ·
CCOC(=O)C1=C(CSc2nc(C)cc(C)c2C#N)OC(N)=C(C#N)C1c1ccccc1 (stereo not drawn) | 1 | -4 | -1 | -2 | -4 | 1 | ·
CCCn1nc(NC(=O)C(C)(C)C)c2cc3cc(OC)ccc3nc21 | 0 | 3 | -4 | 5 | · | 0 | ·
O=C1C(=Cc2ccccc2O)SC(=S)N1CCCN1CCOCC1 | -1 | -30 | 1 | 2 | · | 68* | 83*
O=C1CC(N2CCCCCC2)C(=O)N1c1ccc2c(c1)OCO2 (stereo not drawn) | 0 | 8 | 2 | -1 | -4 | 69* | 35*
Cc1cc(Cl)ccc1OCc1n[nH]c(=S)n1C1CCCCC1 | 6 | -22 | -7 | 7 | 0 | 26* | 2
CCc1ccccc1N1C(=O)CC(Sc2nccc(C)n2)C1=O (stereo not drawn) | 0 | 5 | -1 | 2 | · | 14 | ·
Cc1c[nH]c2cccc(-c3c(Cl)cccc3Cl)c12 | 3 | · | -3 | 5 | · | 8 | ·
COc1cc(/C=C2/C(=O)NN(c3cccc(C)c3)C2=O)ccc1OC(=O)c1ccco1 | -2 | -11 | 1 | -4 | -4 | 15 | ·
COc1ccc(-c2cnc3c(NC=O)cc(-c4cc(OC)c(OC)c(OC)c4)cn23)cc1OC | -2 | 9 | 0 | -6 | · | -1 | ·
COC(=O)[C@]12C[C@H](CC(=O)NCc3cccc4ccccc34)C(=O)N(Cc3ccccc3)C1=C[C@H](C(C)(C)C)O[C@@H]2C | -2 | · | -2 | 3 | · | 1 | ·
CC(=NNc1cc(C)c2cc(C)ccc2n1)c1ccccn1 | -2 | · | -3 | 1 | · | 3 | ·
CCC[C@H]1[C@@H](NC(=O)C2CCOC2)CC[C@@]23CCCN2C(=O)CCC[C@@H]13 (stereo partly drawn) | 0 | · | -1 | -2 | · | 0 | ·
CCOC(=O)C1=C(CSc2nc3c(cc2C#N)CN(C)CC3)OC(N)=C(C#N)C1c1ccncc1 (stereo not drawn) | -1 | -2 | -1 | 2 | -2 | 25* | 10
Cc1ccc(NC(=S)NCC23C=CC(O2)C2C(=O)N(c4ccc(C)cc4)C(=O)C23)cc1 (stereo not drawn) | 7 | 15 | 0 | 3 | -9 | 91* | 50*
O=C1NC(=O)/C(=C/c2ccc(-c3cc(C(=O)O)ccc3Cl)o2)S1 | 11 | -6 | 7 | 1 | · | 6 | ·
CCNc1ccc(Br)cc(C(=O)/C=C/c2ccccc2Cl)c1=O | 0 | 18 | 12 | -2 | 0 | 33* | 18
O=C(c1ccc(=O)[nH]c1)N1CCN(S(=O)(=O)c2ccc3ccccc3c2)CC1 | 4 | -1 | -5 | 0 | · | 2 | ·
O=S1(=O)CC2c3ccccc3CCN2CN1CCc1ccccc1 (stereo not drawn) | 0 | · | 0 | -3 | · | -1 | ·
O=C1C=CC(=O)N1c1ccc2ccccc2c1 | -3 | 19 | 4 | 0 | · | 70* | 90*
CC(=Nc1ccc(Br)cc1)c1sc2ccccc2c1O | 0 | 1 | 6 | 0 | -3 | 28* | 11
